Series [1] is described as follows: AUC in Wistar rat at 1 mg/kg, iv. The class given is ADME, organism-based. Particulars: in vivo. In short, it runs like this:
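Wistar rats received a single 1 mg/kg intravenous dose. Plasma samples were collected and AUC was calculated from them, along with half-life, clearance and steady-state volume of distribution. Values are means of two animals (n=2).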

Series [2] is described as follows: Volume of distribution at steady state in Wistar rat at 1 mg/kg, iv. The class given is ADME, organism-based. The following applies: in vivo, read-out: Vdss.
Series [3] is described as follows: Clearance in Wistar rat at 1 mg/kg, iv. The following applies: in vivo.
A short description of series [4]: Drug metabolism in human liver microsomes assessed as disappearance of parent compound at 5 uM after 30 mins in presence of NADPH by UPLC-MS/MS analysis. On the technique in general: Microsomes from liver hold many membrane-bound enzymes, among them those of drug oxidation.
Series [5] has as its target T1, Phosphatidylinositol 4,5-bisphosphate 3-kinase catalytic subunit delta isoform (Homo sapiens, UniProt O00329).
T1 sequence (O00329 whole entry): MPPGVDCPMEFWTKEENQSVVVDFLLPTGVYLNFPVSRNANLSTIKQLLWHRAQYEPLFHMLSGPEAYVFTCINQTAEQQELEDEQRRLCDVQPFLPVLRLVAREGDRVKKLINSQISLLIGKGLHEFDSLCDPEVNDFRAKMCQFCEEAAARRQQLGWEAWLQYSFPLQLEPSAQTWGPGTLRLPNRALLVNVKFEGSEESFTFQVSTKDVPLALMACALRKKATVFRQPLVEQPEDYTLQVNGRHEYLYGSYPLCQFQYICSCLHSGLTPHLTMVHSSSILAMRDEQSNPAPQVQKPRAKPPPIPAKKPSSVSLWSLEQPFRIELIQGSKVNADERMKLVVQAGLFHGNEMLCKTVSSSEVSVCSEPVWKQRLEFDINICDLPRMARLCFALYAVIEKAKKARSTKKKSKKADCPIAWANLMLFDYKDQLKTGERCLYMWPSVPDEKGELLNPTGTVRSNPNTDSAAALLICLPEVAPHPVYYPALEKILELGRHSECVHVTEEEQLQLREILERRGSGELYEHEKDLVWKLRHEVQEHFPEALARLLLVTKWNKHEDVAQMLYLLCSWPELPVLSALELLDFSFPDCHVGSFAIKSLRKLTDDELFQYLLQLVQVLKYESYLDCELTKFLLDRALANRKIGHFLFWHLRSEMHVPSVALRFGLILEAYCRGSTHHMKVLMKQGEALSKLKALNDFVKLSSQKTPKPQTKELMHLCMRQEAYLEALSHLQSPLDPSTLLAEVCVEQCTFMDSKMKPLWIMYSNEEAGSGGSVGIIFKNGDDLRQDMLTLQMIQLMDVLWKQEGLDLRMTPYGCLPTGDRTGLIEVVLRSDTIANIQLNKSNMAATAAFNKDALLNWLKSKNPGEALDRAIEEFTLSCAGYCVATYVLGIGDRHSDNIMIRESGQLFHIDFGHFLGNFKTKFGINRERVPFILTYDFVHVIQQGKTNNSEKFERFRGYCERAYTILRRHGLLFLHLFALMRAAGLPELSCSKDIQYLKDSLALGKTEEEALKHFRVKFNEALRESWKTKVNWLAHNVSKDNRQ
The series can be described thus: Inhibition of PI3Kdelta in human THP1 cells assessed as reduction in MCSF-stimulated akt phosphorylation at Thr308 preincubated for 30 mins followed by MCSF stimulation for 3 mins by ELISA. The class given is cell-based, THP-1. In outline: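 THP-1 cells exposed to compound for 30 min, then stimulated with MCSF at EC80 for 3 min; lysates assayed by ELISA for pAkt (Thr308).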
(In general: An ELISA detects its analyte on a solid surface through an enzyme-linked reagent.)

Series [6] concerns the target PI3-kinase p110-delta/p85-alpha (Homo sapiens, UniProt O00329). The series can be described thus: Inhibition of full length recombinant human N-terminal His6-tagged PI3K p110delta/human p85alpha expressed in baculovirus infected sf21 cells using PIP2 as substrate preincubated for 30 mins followed by substrate addition by HTRF assay.
Series [7] in a line: Half life in Wistar rat at 1 mg/kg, iv. Particulars: in vivo. The class given is ADME, organism-based.
Series [8] can be described thus: Oral bioavailability in Wistar rat at 1 mg/kg administered via gavage. The series is classed as ADME, organism-based. Particulars: in vivo.
The test system of series [9] is Rattus norvegicus. The series can be described thus: In vivo inhibition of PI3Kdelta in Wistar rat assessed as reduction in ConA-induced increase in plasma IL2 production administered through oral gavage 1 hr prior to ConA measured 90 mins post ConA challenge by ELISA. The series is classed as functional. Particulars: read-out: ID50 (the source's name).
The test system of series [10] is Rattus norvegicus. The series can be described thus: Anti-inflammatory activity in Brown Norway rat assessed as reduction in OVA-induced eosinophil infilteration to bronchoalveolar lavage administered orally bid 1 hr prior to OVA challenge on day 14 and 6 hrs post OVA challenge on day 21 measured 24 hrs post last OVA challenge by microscopic method. The class given is functional. Particulars: po, read-out: ID50 (the source's name).

A short description of series [11]: Half life in Beagle dog at 1 mg/kg, iv through bolus administration. Particulars: in vivo. The series is classed as ADME, organism-based, Canis lupus familiaris.
Series [12] in a line: AUC in Beagle dog at 1 mg/kg, iv through bolus administration. The class given is ADME, organism-based, Canis lupus familiaris. The following applies: in vivo.
Series [13] is described as follows: Apparent volume of distribution in Beagle dog at 1 mg/kg, iv through bolus administration. The series is classed as ADME, organism-based, Canis lupus familiaris. The following applies: in vivo, read-out: Vz.
Series [14] is described as follows: Apparent volume of distribution in Wistar rat at 1 mg/kg, iv. The class given is ADME, organism-based. The following applies: in vivo, read-out: Vz.
Series [15] in a line: Drug metabolism in rat liver microsomes assessed as disappearance of parent compound at 5 uM after 30 mins in presence of NADPH by UPLC-MS/MS analysis.
Series [16] can be described thus: Clearance in Beagle dog at 1 mg/kg, iv through bolus administration. Particulars: in vivo.

PI3-kinase p110-delta/p85-alpha, sequence (P27986 whole entry, one chain of several): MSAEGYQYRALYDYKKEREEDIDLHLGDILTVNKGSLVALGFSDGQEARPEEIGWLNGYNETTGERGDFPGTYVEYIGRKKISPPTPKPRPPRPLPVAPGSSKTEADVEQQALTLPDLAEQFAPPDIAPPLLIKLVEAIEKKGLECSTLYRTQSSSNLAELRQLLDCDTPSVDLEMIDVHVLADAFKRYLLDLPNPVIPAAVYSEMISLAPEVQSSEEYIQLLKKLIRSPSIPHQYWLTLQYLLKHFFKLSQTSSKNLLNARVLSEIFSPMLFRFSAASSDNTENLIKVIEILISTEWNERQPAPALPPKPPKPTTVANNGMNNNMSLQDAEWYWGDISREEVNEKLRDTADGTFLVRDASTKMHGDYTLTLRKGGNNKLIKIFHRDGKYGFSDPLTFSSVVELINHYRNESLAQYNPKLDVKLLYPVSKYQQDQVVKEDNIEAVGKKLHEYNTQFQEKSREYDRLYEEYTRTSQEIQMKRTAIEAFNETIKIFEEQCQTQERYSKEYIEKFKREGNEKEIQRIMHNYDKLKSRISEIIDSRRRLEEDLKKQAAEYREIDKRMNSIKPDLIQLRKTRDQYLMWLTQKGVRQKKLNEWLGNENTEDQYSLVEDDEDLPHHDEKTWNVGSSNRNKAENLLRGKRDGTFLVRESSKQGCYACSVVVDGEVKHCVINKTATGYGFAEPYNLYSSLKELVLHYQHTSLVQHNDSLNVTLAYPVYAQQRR

For the molecule `N#Cc1c(N)ncnc1N[C@@H](CCO)c1nn2cccc2c(=O)n1-c1ccccc1`, in series [1], the AUC came to 450 ng·h/mL. Also, the Vd in series [2] was 1.6 L/kg. Moreover, in series [3], the clearance was found to be 36.8 mL/min/kg. The metabolised at 0.5 h, 5 µM in [4] was determined as 7%. Moreover, the results for the IC50 in [5] and in series [6] were 16 nM and 4.8 nM, respectively. In [7], this molecule gave a half-life of 1.1 h.
For `CC[C@H](Nc1ncnc2[nH]cnc12)c1nc2cccc(F)c2c(=O)n1-c1ccccc1` [IDELALISIB], the AUC turned out to be 512 ng·h/mL in [1] and 924 ng·h/mL in series [12]. Further, in [8], the bioavailability was 68%. In addition, the half-life in [7] was 0.8 h; in series [11], 1.6 h. Moreover, the ED50 in the series with Rattus norvegicus [9] stood at 1.6 mg/kg; in the series on Rattus norvegicus [10], 15 mg/kg. Further, the values for the Vd in [13] and in series [14] were 2.5 L/kg and 2.2 L/kg, respectively.
In the case of `C[C@H](Nc1ncnc(N)c1C#N)c1nn2ccc(C(F)(F)F)c2c(=O)n1-c1ccccc1`, the figures for the AUC in [1] and in series [12] were 2040 ng·h/mL and 3940 ng·h/mL, respectively. Further, the bioavailability in series [8] was 113%. Further, the clearance in [3] was 8.6 mL/min/kg; in series [16], 4.2 mL/min/kg. The metabolised at 0.5 h, 5 µM was 37% in [4] and 16% in [15]. Besides, the IC50 in [6] turned out to be 3 nM. Besides, the half-life is 3.3 h in [7] and 4.2 h in [11]. For the same molecule, the Vd in series [13] amounted to 1.5 L/kg; in series [14], 2.4 L/kg.
With `C[C@H](Nc1ncnc(N)c1C#N)c1nn2c(C#N)ccc2c(=O)n1-c1ccccc1`, the figures for the metabolised at 0.5 h, 5 µM in series [4] and in series [15] were 22% and 24%, respectively. The results for the IC50 in series [5] and in [6] were 11 nM and 4 nM, respectively.
For `Cc1ccc2c(=O)n(-c3ccccc3)c([C@H](C)Nc3ncnc(N)c3C#N)nn12` the same measures were 82%, 54%, 11 nM and 8.8 nM.
`N#Cc1c(N)ncnc1NC(CO)c1nn2cccc2c(=O)n1-c1ccccc1` (single isomer, unassigned): the metabolised at 0.5 h, 5 µM was found to be 31% in series [4] and 24% in series [15]. The values for the IC50 in [5] and in series [6] were 51 nM and 13 nM, respectively.
For `C[C@H](Nc1ncnc(N)c1C#N)c1nn2cccc2c(=O)n1-c1ccccc1`, the exposure (AUC) in series [1] turned out to be 386 ng·h/mL. Moreover, the Vd in series [2] turned out to be 1.9 L/kg. In [3], the clearance worked out at 43.5 mL/min/kg. Moreover, the metabolised at 0.5 h, 5 µM in series [4] turned out to be 24%; in series [15], 15%. In series [7], this molecule had a half-life of 0.9 h.
In the case of `C[C@H](Nc1ncnc2[nH]ccc12)c1nn2cccc2c(=O)n1-c1ccccc1`, the metabolised at 0.5 h, 5 µM in series [4] was 49%; in [15], 44%. Besides, the IC50 stood at 150 nM in series [5] and 52 nM in [6].
Regarding `C[C@H](Nc1nc(N)nc2[nH]cnc12)c1nn2cccc2c(=O)n1-c1ccccc1`, the metabolised at 0.5 h, 5 µM is 26% in series [4] and 30% in [15]. The figures for the IC50 in series [5] and in [6] were 6.5 nM and 3.1 nM, respectively.
For `Cc1ccn2nc([C@H](C)Nc3ncnc(N)c3C#N)n(-c3ccccc3)c(=O)c12`, in that order: 80%, 44%, 1.6 nM and 1.1 nM.
For `C[C@H](Nc1ncnc2[nH]cc(F)c12)c1nn2cccc2c(=O)n1-c1ccccc1` the same measures were 58%, 48%, 47 nM and 9 nM.

A word on the AUC: it is the area under the concentration-time curve, a measure of exposure. The clearance is a measure of how efficiently the substance is removed, as volume per time. One may read the IC50 as the concentration needed to halve the response being measured. The term half-life denotes how long it takes for the measured level to halve. High values mean slow decline, low ones rapid decline.

Source of the values: ChEMBL document CHEMBL3872285, “Discovery of a Potent, Selective, and Orally Available PI3Kδ Inhibitor for the Treatment of Inflammatory Diseases” (ACS Med Chem Lett, 2017).
